Experimental data from ChEMBL document CHEMBL4689842, “EUbOPEN Chemogenomics Library wave 1” (2021).

Test system: U2OS
Assay: Multiplex assay against U2OS
Format: toxicity, cell-based
Conditions: human
Outline: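 Live cells carried four stains from seeding: Hoechst33342, BioTracker Green Microtubule Cytoskeleton Dye, MitoTracker Red and Annexin V Alexa Fluor 680. They were imaged on a CQ1 microscope at 37°C and 5% CO2 after compound addition. Using CellPathfinder machine-learning gating, cells were split into Hoechst high-intensity objects or normal cells, normal cells into healthy, pyknosed or fragmented nuclei, and pyknosed cells into mitotic or apoptotic; tubulin, mitochondrial-mass and membrane-permeability phenotypes are per cents of healthy-nucleus cells.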

[1] = 12 h, 1 µM, compound concentration 1 uM, replicate 1
[2] = 12 h, 1 µM, compound concentration 1 uM, replicate 2
[3] = 12 h, 10 µM, compound concentration 10 uM, replicate 1
[4] = 12 h, 10 µM, compound concentration 10 uM, replicate 2
[5] = 24 h, 1 µM, compound concentration 1 uM, replicate 1
[6] = 24 h, 1 µM, compound concentration 1 uM, replicate 2
[7] = 24 h, 10 µM, compound concentration 10 uM, replicate 1
[8] = 24 h, 10 µM, compound concentration 10 uM, replicate 2
[9] = 48 h, 1 µM, compound concentration 1 uM, replicate 1
[10] = 48 h, 1 µM, compound concentration 1 uM, replicate 2
[11] = 48 h, 10 µM, compound concentration 10 uM, replicate 1
[12] = 48 h, 10 µM, compound concentration 10 uM, replicate 2

CNC(=O)Nc1ccc(-c2nc(N3CC4CCC(C3)O4)c3cnn(C4CCC5(CC4)OCCO5)c3n2)cc1
Population Apoptotic (%) [1]: 22% | Population Fragmented Nuclei (%) [1]: 24% | Population Healthy Nuclei (%) [1]: 59% | Population Hoechst High Intensity Objects (%) [1]: 13% | Population Membrane Permeable-Phenotype (%) [1]: 5% | Population Mitochondria Different-Phenotype (%) [1]: 11% | Population Mitotic Cells (%) [1]: 77% | Population Normal (%) [1]: 86% | Population Pyknosed Nuclei (%) [1]: 15% | Population Tubulin-Different-Phenotype (%) [1]: 26% | Total Cell Count [1]: 90 | Population Apoptotic (%) [2]: 0% | Population Fragmented Nuclei (%) [2]: 28% | Population Healthy Nuclei (%) [2]: 55% | Population Hoechst High Intensity Objects (%) [2]: 10% | Population Mitochondria Different-Phenotype (%) [2]: 13% | Population Mitotic Cells (%) [2]: 100% | Population Normal (%) [2]: 89% | Population Pyknosed Nuclei (%) [2]: 16% | Population Tubulin-Different-Phenotype (%) [2]: 18% | Total Cell Count [2]: 54 | Population Apoptotic (%) [3]: 40% | Population Fragmented Nuclei (%) [3]: 26% | Population Healthy Nuclei (%) [3]: 31% | Population Hoechst High Intensity Objects (%) [3]: 13% | Population Membrane Permeable-Phenotype (%) [3]: 11% | Population Mitochondria Different-Phenotype (%) [3]: 88% | Population Mitotic Cells (%) [3]: 59% | Population Normal (%) [3]: 87% | Population Pyknosed Nuclei (%) [3]: 42% | Population Tubulin-Different-Phenotype (%) [3]: 96% | Total Cell Count [3]: 66 | Population Apoptotic (%) [4]: 25% | Population Fragmented Nuclei (%) [4]: 13% | Population Healthy Nuclei (%) [4]: 54% | Population Hoechst High Intensity Objects (%) [4]: 6% | Population Membrane Permeable-Phenotype (%) [4]: 36% | Population Mitochondria Different-Phenotype (%) [4]: 75% | Population Mitotic Cells (%) [4]: 75% | Population Normal (%) [4]: 93% | Population Pyknosed Nuclei (%) [4]: 32% | Total Cell Count [4]: 107 | Population Apoptotic (%) [5]: 30% | Population Fragmented Nuclei (%) [5]: 28% | Population Healthy Nuclei (%) [5]: 52% | Population Hoechst High Intensity Objects (%) [5]: 19% | Population Membrane Permeable-Phenotype (%) [5]: 0% | Population Mitochondria Different-Phenotype (%) [5]: 14% | Population Mitotic Cells (%) [5]: 70% | Population Normal (%) [5]: 80% | Population Pyknosed Nuclei (%) [5]: 18% | Population Tubulin-Different-Phenotype (%) [5]: 14% | Total Cell Count [5]: 98 | Population Apoptotic (%) [6]: 25% | Population Fragmented Nuclei (%) [6]: 19% | Population Healthy Nuclei (%) [6]: 64% | Population Hoechst High Intensity Objects (%) [6]: 18% | Population Membrane Permeable-Phenotype (%) [6]: 8% | Population Mitochondria Different-Phenotype (%) [6]: 6% | Population Mitotic Cells (%) [6]: 75% | Population Normal (%) [6]: 81% | Population Pyknosed Nuclei (%) [6]: 16% | Population Tubulin-Different-Phenotype (%) [6]: 23% | Total Cell Count [6]: 55 | Population Apoptotic (%) [7]: 51% | Population Fragmented Nuclei (%) [7]: 25% | Population Healthy Nuclei (%) [7]: 35% | Population Hoechst High Intensity Objects (%) [7]: 10% | Population Membrane Permeable-Phenotype (%) [7]: 10% | Population Mitochondria Different-Phenotype (%) [7]: 89% | Population Mitotic Cells (%) [7]: 48% | Population Normal (%) [7]: 90% | Population Pyknosed Nuclei (%) [7]: 38% | Population Tubulin-Different-Phenotype (%) [7]: 93% | Total Cell Count [7]: 66 | Population Apoptotic (%) [8]: 41% | Population Fragmented Nuclei (%) [8]: 8% | Population Healthy Nuclei (%) [8]: 42% | Population Hoechst High Intensity Objects (%) [8]: 6% | Population Membrane Permeable-Phenotype (%) [8]: 44% | Population Mitochondria Different-Phenotype (%) [8]: 84% | Population Mitotic Cells (%) [8]: 58% | Population Normal (%) [8]: 93% | Population Pyknosed Nuclei (%) [8]: 49% | Population Tubulin-Different-Phenotype (%) [8]: 96% | Total Cell Count [8]: 90 | Population Apoptotic (%) [9]: 50% | Population Fragmented Nuclei (%) [9]: 39% | Population Healthy Nuclei (%) [9]: 49% | Population Hoechst High Intensity Objects (%) [9]: 18% | Population Membrane Permeable-Phenotype (%) [9]: 3% | Population Mitochondria Different-Phenotype (%) [9]: 7% | Population Mitotic Cells (%) [9]: 50% | Population Normal (%) [9]: 81% | Population Pyknosed Nuclei (%) [9]: 11% | Population Tubulin-Different-Phenotype (%) [9]: 19% | Total Cell Count [9]: 93 | Population Apoptotic (%) [10]: 36% | Population Fragmented Nuclei (%) [10]: 14% | Population Healthy Nuclei (%) [10]: 55% | Population Hoechst High Intensity Objects (%) [10]: 14% | Population Membrane Permeable-Phenotype (%) [10]: 5% | Population Mitochondria Different-Phenotype (%) [10]: 14% | Population Mitotic Cells (%) [10]: 63% | Population Normal (%) [10]: 85% | Population Pyknosed Nuclei (%) [10]: 30% | Population Tubulin-Different-Phenotype (%) [10]: 37% | Total Cell Count [10]: 56 | Population Apoptotic (%) [11]: 64% | Population Fragmented Nuclei (%) [11]: 29% | Population Healthy Nuclei (%) [11]: 23% | Population Hoechst High Intensity Objects (%) [11]: 12% | Population Membrane Permeable-Phenotype (%) [11]: 26% | Population Mitochondria Different-Phenotype (%) [11]: 94% | Population Mitotic Cells (%) [11]: 35% | Population Normal (%) [11]: 87% | Population Pyknosed Nuclei (%) [11]: 47% | Population Tubulin-Different-Phenotype (%) [11]: 94% | Total Cell Count [11]: 65 | Population Apoptotic (%) [12]: 43% | Population Fragmented Nuclei (%) [12]: 11% | Population Healthy Nuclei (%) [12]: 29% | Population Hoechst High Intensity Objects (%) [12]: 16% | Population Membrane Permeable-Phenotype (%) [12]: 40% | Population Mitochondria Different-Phenotype (%) [12]: 80% | Population Mitotic Cells (%) [12]: 56% | Population Normal (%) [12]: 83% | Population Pyknosed Nuclei (%) [12]: 58% | Population Tubulin-Different-Phenotype (%) [12]: 93% | Total Cell Count [12]: 74
